Paper PMC5696082 (Analytical biochemistry, 2017)
One block for each molecule: values may come before it.

Key:
PON1 = PON1 (Homo sapiens, UniProt P27169); experiment: Potency of esterase inhibitors, PON1; assay type: biochemical
In short: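 PON1 used as crude lysate of baculovirus-infected insect cells in PBS. Added to 2-fold serial inhibitor dilutions (top concentration at most 100 µM) and preincubated 5 min. Cyanohydrin ester substrate then added to 50 µM final, DMSO ≤2%, in 100 mM phosphate pH 8, 0.1 mg/mL BSA, 37°C. Fluorescence (ex 330/em 465 nm) read kinetically for 10 min. IC50 from linear regression of log[inhibitor] against % remaining activity; triplicates, single experiment.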

FAAH = target: T1, FAAH (Homo sapiens, UniProt O00519); experiment: Potency of esterase inhibitors, FAAH; assay type: biochemical
T1 sequence (O00519 1-579): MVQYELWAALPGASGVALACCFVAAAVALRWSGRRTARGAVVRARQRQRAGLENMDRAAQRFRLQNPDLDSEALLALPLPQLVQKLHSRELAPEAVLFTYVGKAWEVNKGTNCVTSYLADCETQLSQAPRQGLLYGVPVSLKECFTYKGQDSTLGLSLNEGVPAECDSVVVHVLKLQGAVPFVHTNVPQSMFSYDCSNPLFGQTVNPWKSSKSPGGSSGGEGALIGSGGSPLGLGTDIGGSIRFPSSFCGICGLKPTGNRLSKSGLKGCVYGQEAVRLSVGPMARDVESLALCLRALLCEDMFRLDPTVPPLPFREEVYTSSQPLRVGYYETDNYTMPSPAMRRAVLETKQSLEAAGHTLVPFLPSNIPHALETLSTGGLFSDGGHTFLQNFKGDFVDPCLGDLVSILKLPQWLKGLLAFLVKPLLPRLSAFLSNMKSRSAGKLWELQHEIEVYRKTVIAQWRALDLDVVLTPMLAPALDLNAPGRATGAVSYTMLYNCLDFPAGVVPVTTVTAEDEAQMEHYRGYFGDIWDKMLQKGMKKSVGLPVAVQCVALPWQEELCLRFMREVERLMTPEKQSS

AADAC = target: T2, AADAC (Homo sapiens, UniProt P22760); experiment: Potency of esterase inhibitors, AADAC; assay type: biochemical
T2 sequence (P22760 1-399): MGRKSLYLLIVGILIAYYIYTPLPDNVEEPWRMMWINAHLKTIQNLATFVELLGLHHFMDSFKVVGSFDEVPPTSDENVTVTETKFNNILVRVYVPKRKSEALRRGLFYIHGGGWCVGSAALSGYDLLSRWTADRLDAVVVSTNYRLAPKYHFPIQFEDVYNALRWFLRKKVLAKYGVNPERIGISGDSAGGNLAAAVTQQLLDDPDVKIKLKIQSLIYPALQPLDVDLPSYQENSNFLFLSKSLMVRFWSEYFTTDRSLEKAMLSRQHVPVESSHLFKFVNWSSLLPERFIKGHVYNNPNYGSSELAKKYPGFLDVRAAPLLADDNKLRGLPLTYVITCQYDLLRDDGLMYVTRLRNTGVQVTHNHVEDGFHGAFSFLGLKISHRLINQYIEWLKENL

hCE3 = target: T3, hCE3 (Homo sapiens, UniProt Q6UWW8); experiment: Potency of esterase inhibitors, hCE3; assay type: biochemical
T3 sequence (Q6UWW8 27-571): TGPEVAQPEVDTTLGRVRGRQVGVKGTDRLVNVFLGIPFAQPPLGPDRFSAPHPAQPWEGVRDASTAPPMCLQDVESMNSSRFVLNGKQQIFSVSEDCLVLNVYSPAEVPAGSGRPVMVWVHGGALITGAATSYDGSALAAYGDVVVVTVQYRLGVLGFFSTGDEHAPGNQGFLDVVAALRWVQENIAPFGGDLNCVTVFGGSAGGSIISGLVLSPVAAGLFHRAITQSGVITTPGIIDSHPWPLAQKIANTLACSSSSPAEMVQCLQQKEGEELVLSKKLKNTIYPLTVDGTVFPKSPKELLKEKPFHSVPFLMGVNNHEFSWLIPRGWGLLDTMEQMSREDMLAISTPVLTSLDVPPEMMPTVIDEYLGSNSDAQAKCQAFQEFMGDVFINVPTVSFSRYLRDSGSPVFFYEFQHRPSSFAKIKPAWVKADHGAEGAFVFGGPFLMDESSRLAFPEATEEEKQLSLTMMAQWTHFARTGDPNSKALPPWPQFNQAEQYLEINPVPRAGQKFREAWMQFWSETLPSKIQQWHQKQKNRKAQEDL

[1] = Background hydrolysis of substrates in phosphate buffer; assay type: physicochemical; settings: phosphate buffer 100 mM, pH 8, 0.1 mg/mL BSA
[2] = Fluorophore characterization; assay type: physicochemical; settings: for Maximum λemm / Maximum λexc / Relative Fluorescence Intensity: 37°C, phosphate buffer 100 mM pH 8, 0.1 mg/mL BSA, 1% DMSO
In short: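 Fluorophores dissolved in 100 mM phosphate buffer, pH 8, 0.1 mg/mL BSA, 1% DMSO, at 37°C. Excitation and emission maxima found by scanning fluorescence intensity at 2 nm steps on a plate spectrophotometer. Relative intensity expressed as RFU per nmol.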

Kinetic properties [3] = substrate: COc1ccc2cc(C(C#N)OC(C)=O)ccc2c1; experiment: Kinetic properties; assay type: biochemical, human; settings: 37°C, pH 8
Kinetic properties [4] = substrate: CCCCC(C)CCC(=O)Nc1ccc(OC)nc1C; experiment: Kinetic properties; assay type: biochemical, human; settings: 37°C, pH 8
[5] = other: hCE2, 6 substrate concentrations 3.13-100 µM
[6] = other: hCE1, 6 substrate concentrations 3.13-100 µM

PON1, sequence (P27169 whole entry, species assumed): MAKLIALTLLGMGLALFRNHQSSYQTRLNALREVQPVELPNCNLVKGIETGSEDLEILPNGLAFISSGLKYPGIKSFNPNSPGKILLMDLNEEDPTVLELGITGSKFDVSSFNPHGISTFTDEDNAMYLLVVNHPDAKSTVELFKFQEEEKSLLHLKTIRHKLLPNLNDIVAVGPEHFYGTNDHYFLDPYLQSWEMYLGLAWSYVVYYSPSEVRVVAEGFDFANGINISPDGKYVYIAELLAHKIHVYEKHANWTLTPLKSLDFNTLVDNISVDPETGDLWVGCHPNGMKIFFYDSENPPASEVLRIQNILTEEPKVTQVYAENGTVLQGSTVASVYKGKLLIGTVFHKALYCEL

Molecule: CN(C)C(=O)C(CCN1CCC(O)(c2ccc(Cl)cc2)CC1)(c1ccccc1)c1ccccc1 [Loperamide]
IC50 (PON1): > 100 µM
IC50 (FAAH): > 100 µM
IC50 (AADAC): 23 µM
IC50 (hCE3): > 100 µM

Molecule: COc1ccc(N)cn1 [II, 2-methoxy-5-aminopyridine]
Maximum λemm [2]: 398 nm
Maximum λexc [2]: 304 nm
Relative Fluorescence Intensity [2]: 3,100 RFU/nmol

B1: hCE2 (Homo sapiens) (protein)
chain: QDSASPIRTTHTGQVLGSLVHVKGANAGVQTFLGIPFAKPPLGPLRFAPPEPPESWSGVRDGTTHPAMCLQDLTAVESEFLSQFNMTFPSDSMSEDCLYLSIYTPAHSHEGSNLPVMVWIHGGALVFGMASLYDGSMLAALENVVVVIIQYRLGVLGFFSTGDKHATGNWGYLDQVAALRWVQQNIAHFGGNPDRVTIFGESAGGTSVSSLVVSPISQGLFHGAIMESGVALLPGLIASSADVISTVVANLSACDQVDSEALVGCLRGKSKEEILAINKPFKMIPGVVDGVFLPRHPQELLASADFQPVPSIVGVNNNEFGWLIPKVMRIYDTQKEMDREASQAALQKMLTLLMLPPTFGDLLREEYIGDNGDPQTLQAQFQEMMADSMFVIPALQVAHFQCSRAPVYFYEFQHQPSWLKNIRPPHMKADHGDELPFVFRSFFGGNYIKFTEEEEQLSRKMMKYWANFARNGNPNGEGLPHWPLFDQEEQYLQLNLQPAVGRALKAHRLQFWKKALPQKIQELEEPEERHTEL
Vmax (Kinetic properties [3]; [5]): 9.6 µmol/min/mg
Vmax/Km (Kinetic properties [3]; [5]): 1.2e+06 µL/min/mg
Vmax (Kinetic properties [4]; [5]): 0.004 µmol/min/mg
Vmax/Km (Kinetic properties [4]; [5]): 450 µL/min/mg

B2: hCE1 (Homo sapiens) (protein)
chain: GHPSSPPVVDTVHGKVLGKFVSLEGFAQPVAIFLGIPFAKPPLGPLRFTPPQPAEPWSFVKNATSYPPMCTQDPKAGQLLSELFTNRKENIPLKLSEDCLYLNIYTPADLTKKNRLPVMVWIHGGGLMVGAASTYDGLALAAHENVVVVTIQYRLGIWGFFSTGDEHSRGNWGHLDQVAALRWVQDNIASFGGNPGSVTIFGESAGGESVSVLVLSPLAKNLFHRAISESGVALTSVLVKKGDVKPLAEQIAITAGCKTTTSAVMVHCLRQKTEEELLETTLKMKFLSLDLQGDPRESQPLLGTVIDGMLLLKTPEELQAERNFHTVPYMVGINKQEFGWLIPMQLMSYPLSEGQLDQKTAMSLLWKSYPLVCIAKELIPEATEKYLGGTDDTVKKKDLFLDLIADVMFGVPSVIVARNHRDAGAPTYMYEFQYRPSFSSDMKPKTVIGDHGDELFSVFGAPFLKEGASEEEIRLSKMVMKFWANFARNGNPNGEGLPHWPEYNQKEGYLQIGANTQAAQKLKDKEVAFWTNLFAKKAVEKPPQTEHIEL
Vmax (Kinetic properties [3]; [6]): 1.4 µmol/min/mg
Vmax/Km (Kinetic properties [3]; [6]): 280000 µL/min/mg
Vmax (Kinetic properties [4]; [6]): 0.48 µmol/min/mg
Vmax/Km (Kinetic properties [4]; [6]): 17000 µL/min/mg

Continued, values first:

Rate of background hydrolysis [1]: 610 pmol/min
Molecule: CC(=O)Oc1ccc([N+](=O)[O-])cc1 [4-NPA, 4-nitrophenyl acetate]

Fluorescence, fold less than I [2]: 4 fold
Maximum λemm [2]: 364 nm
Maximum λexc [2]: 292 nm
Relative Fluorescence Intensity [2]: 1,100 RFU/nmol
Molecule: COc1nc(C)ccc1N [V, 2-methyl-5-amino-6-methoxypyridine]

Maximum λemm [2]: 394 nm
Maximum λexc [2]: 304 nm
Relative Fluorescence Intensity [2]: 4,400 RFU/nmol
Molecule: COc1ccc(N)c(C)n1 [I, 2-methoxy-5-amino-6-methylpyridine]

Maximum λemm [2]: 462 nm
Maximum λexc [2]: 320 nm
Relative Fluorescence Intensity [2]: 2,600 RFU/nmol
Molecule: COc1ccc2cc(C=O)ccc2c1 [VI, 6-methoxynaphthaldehyde]
